19 compounds from PubChem BioAssay can be followed below.

Assay [1] in a line: S. cerevisiae growth inhibition in permissive medium (OD615), pilot counter-assay for S. cerevisiae lifespan shortening project, permissive growth control (AID 705;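 active means growth inhibition above 25% in both replicates, a cutoff set 3 SD above the mean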). To be noted: OD615, 24 h, at 10 µM, active compounds read high. In a few lines:
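System – S. cerevisiae with engineered DeaD lifespan system · Buffer or medium – SC raffinose/galactose permissive medium · Schedule – cells pre-grown 4 h, then 24 h compound exposure, 30 °C humidified · Technique – culture turbidity as optical density at 615 nm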

Assay [2] in a line: S. cerevisiae growth inhibition in restrictive medium, OD615, pilot screen, restrictive growth control, yeast lifespan reduction project (AID 706;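 active means growth inhibition above a set limit, 3 SD over mean compound inhibition, in both replicates, cut at about 43% in these data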;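 further: modified DeaD lifespan yeast strain shifted to restrictive glucose medium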). To be noted: OD615, 48 h, at 10 µM, active compounds read high. In a few lines: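 Material: engineered S. cerevisiae DeaD strain / Medium: glucose-based CSMM-D restrictive medium / Compound: single dose of 10 µM compound final, 0.25% DMSO / Timing: 4 h pre-incubation, 48 h exposure at 30 °C / Technique: OD615 absorbance reading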

Assay [3] can be described thus: doxorubicin toxicity protection in MRP-1 cells – H69AR cells, CellTiter-Glo, duplicate, MRP-1 activator project, pilot screen (AID 807;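 active means viability increase at or above a cutoff of the median across tested compounds plus 3 SD, cut at about 8.5% in these data, passing the limit was not always enough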;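 further: compound pretreatment 18-22 h then 72 h combined with doxorubicin; 0% = doxorubicin alone and 100% = vehicle without doxorubicin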). The settings on record: H69AR viability with doxorubicin, CellTiter-Glo luminescence; at 10 µM; active compounds read high. Background: ATP-based viability assays read luminescence as a measure of living cells.
Assay [4] can be described thus: viability of HCT116 without oncogenic beta-catenin – human colon tumor cells, pilot screen (AID 823;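 active means cell viability at or below a set limit in both duplicate runs, the limit being the all-compound median minus 4 SD, cut at about 23% in these data, passing the limit was not always enough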;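 further: 0% = wells killed by 20 µM Hyamine and 100% = untreated DMSO cell wells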). The settings on record: HCT116 beta-catenin knockout viability, CellTiter-Glo, 60 h; at 10 µM; active compounds read low.
Assay [5] is described as follows: viability of PTEN-null HCT116 cells – cell-based, HCT116 clonal line, CellTiter-Glo, pilot screen (AID 824;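 active means viability at or below 27.92% in each of two runs, the all-compound median minus 4 SD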;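 further: 0% = 20 µM Hyamine control and 100% = vehicle cell control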). To be noted: HCT116 PTEN-deleted viability, 60 h, at 10 µM, active compounds read low.
A short description of assay [6]: RAM pathway blockade in budding yeast – dse1pr::URA3 reporter, 5-FOA selection, pilot screen (AID 869).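 Further: 0% = DMSO wells with no growth and 100% = 10 µM 1-NA-PP1 with full growth; RAM network block rescues cells from 5-FOA so hits raise OD615 growth.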 The settings on record: S. cerevisiae dse1pr::URA3 5-FOA growth, OD615, 2 d, at 10 µM, active compounds read high.
Assay [7] is described as follows: RAM signaling pathway blockade in yeast – S. cerevisiae, Pdr1DBD-CYC8 efflux-inhibited sensitized strain, primary screen (AID 1298;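 active means RAM network inhibition above 8.4% in each of two replicates, 3 SD over the compound average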;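 further: 0% = DMSO untreated cells without growth and 100% = 10 µM 1-NA-PP1 full growth; higher means more yeast growth rescued from 5-FOA killing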). The settings on record: S. cerevisiae cbk1-as DSE1-URA3 strain, 5-FOA growth OD615, 2 d; at 50 µM; active compounds read high.

Values without a mark were called inactive. Records with an inconclusive call do not appear. Activity calls are given as the source filed them.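 How the source made its calls, unless noted: active means inhibition over a set limit, the all-compound mean plus 3 SD, in both replicate runs; inconclusive means over that limit in just one replicate run; inactive means at or under that limit in both runs.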

In general, viability refers to a read-out of living cells in per cent, often relative to untreated cells. In general, inhibition refers to the relative decrease from the control value, in per cent. Consider `Cc1cc(Br)ccc1N1C(=O)CC(=O)NC1=O`, for which the growth inhibition is -12.1% in assay [1] and 7.12% in assay [2]. For the same compound, the viability increase in assay [3] was -0.25%. Besides, the viability is 93.4% in assay [4] and 95.3% in assay [5]. For the same compound, in assay [6], the inhibition was 0.535%. The RAM network inhibition in assay [7] is 0.67%.

In the case of `c1ccc2c(CN3CCCCCCC3)c[nH]c2c1`, the growth inhibition in assay [1] was -9.45%; in assay [2], 0.115%. Also, in assay [3], the viability increase is -6.65%. Further, the viability was 62.3% in assay [4] and 67.8% in assay [5]. The inhibition in assay [6] is 0.485%. The RAM network inhibition in assay [7] is 5.27%.

As for `O/N=C1\CCC2CN(C3CCCCC3)CC2C1` (stereo not drawn), the values for the growth inhibition in assay [1] and in assay [2] were 8.11% and -1.4%, respectively. For the same compound, in assay [3], the viability increase was -1.85%. The viability in assay [4] is 109%; in assay [5] it was 97.9%. Further, in assay [6], the inhibition was 0.775%. Besides, in assay [7], the RAM network inhibition was 0.94%.

As to `CC(C)NS(=O)(=O)c1ccc(OCC(=O)N2CCN(C)CC2)cc1`, the results for the growth inhibition in assay [1] and in assay [2] were -11.8% and -2.15%, respectively. The viability increase in assay [3] was -0.3%. In addition, the viability is 96.3% in assay [4] and 102% in assay [5]. For the same compound, the inhibition in assay [6] is 1.13%. In addition, in assay [7], the RAM network inhibition was 3.6%.

Turning to `OC12Oc3ccccc3C=C1N1CCC2CC1` (stereo not drawn), the growth inhibition in assay [1] is 1.47%; in assay [2], -1.35%. In assay [3], the viability increase was 0.26%. Moreover, the viability in assay [4] was 99.1%; in assay [5], 96.8%. For the same compound, in assay [6], the inhibition was 1.48%. Further, the RAM network inhibition in assay [7] is 0.26%.

For the compound `Cc1cc(OCC(=O)OC(C)(C)C)c2c3c(c(=O)oc2c1)CCC3`, the growth inhibition in assay [1] is -8.29%; in assay [2], -17%. In addition, in assay [3], the viability increase is -2.71%. Moreover, the results for the viability in assay [4] and in assay [5] were 88.2% and 85.6%, respectively. Besides, in assay [6], the inhibition was 2.17%. For the same compound, the RAM network inhibition in assay [7] is 5.46%.

As for `CC1CCCCN1CC(=O)c1ccc2cc[nH]c2c1` (stereo not drawn), the growth inhibition in assay [1] is -4.76%; in assay [2], 3.28%. In addition, the viability increase in assay [3] was -2.48%. The viability in assay [4] is 98.1%; in assay [5] it was 89.4%. Also, the inhibition in assay [6] is 1.31%. Moreover, the RAM network inhibition in assay [7] was 2.76%.

In the case of `O=c1c2ccccc2nc(-c2ccco2)n1-c1ccncc1`, the growth inhibition in assay [1] is -1.4%; in assay [2] it was 3.59%. For the same compound, the viability increase in assay [3] was 0.16%. Besides, the viability in assay [4] is 91.8%; in assay [5], 97.2%. For the same compound, the inhibition in assay [6] is 0.635%. The RAM network inhibition in assay [7] was -0.06%.

Consider `CN1CC=C(c2c[nH]c3ccccc23)CC1`, for which the values for the growth inhibition in assay [1] and in assay [2] were 0.43% and 10.4%, respectively. The viability increase in assay [3] is -3.51%. In addition, the viability in assay [4] is 92%; in assay [5], 92.5%. In addition, the inhibition in assay [6] was -0.185%. In addition, in assay [7], the RAM network inhibition is -1.66%.

As for `O=c1cccc2n1CC1CC2CN(Cc2ccc3c(c2)OCO3)C1` (stereo not drawn), the results for the growth inhibition in assay [1] and in assay [2] were -5.27% and 2.45%, respectively. The viability increase in assay [3] was -2.71%. The viability in assay [4] was 98.1%; in assay [5], 94.6%. The inhibition in assay [6] was 0.6%. Also, in assay [7], the RAM network inhibition is -0.2%.

Turning to `Cn1c(O)c(C=NCCOc2ccc(Cl)cc2)c(=O)n(C)c1=O`, the growth inhibition in assay [1] is 4%; in assay [2], 0.245%. Besides, the viability increase in assay [3] was 2.29%. The viability in assay [4] was 93.2%; in assay [5] it was 93.7%. Also, the inhibition in assay [6] was 1.06%. Further, in assay [7], the RAM network inhibition was 4.1%.

Consider `CCOC(=O)C1SC2(C(F)(F)C(F)F)CC1(O)c1c(c(OC)c3occc3c1OC)O2` (stereo not drawn), for which the growth inhibition in assay [1] is -4.93%; in assay [2], -26.4%. Moreover, the viability increase in assay [3] is -0.89%. Also, the viability in assay [4] was 98.4%; in assay [5] it was 86.9%. In assay [6], the inhibition was 1.6%. Also, the RAM network inhibition in assay [7] is 6.2%.

As to `CC1=CC(=C2C(=O)NC(=O)NC2=O)C=C(C(F)(F)F)N1C(C)C`, the growth inhibition in assay [1] was -13.5%; in assay [2], -9.69%. Besides, the viability increase in assay [3] is -1.79%. For the same compound, the viability in assay [4] is 92.5%; in assay [5], 91.3%. Besides, the inhibition in assay [6] is 2.69%. For the same compound, the RAM network inhibition in assay [7] is 0.05%.

As for `COC(=O)c1ccc(CN2CCN(Cc3ccccc3)CC2)cc1`, the growth inhibition in assay [1] is -18.9%; in assay [2], -15.9%. Besides, in assay [3], the viability increase was -1.15%. In addition, the viability in assay [4] is 94.5%; in assay [5], 90.8%. Further, the inhibition in assay [6] is 1.31%. Also, the RAM network inhibition in assay [7] was 1.37%.

For the compound `CN(C(=O)Oc1cccc2cccnc12)c1ccccc1`, the growth inhibition in assay [1] was -2.11%; in assay [2] it was 3.21%. The viability increase in assay [3] was -0.61%. Moreover, the figures for the viability in assay [4] and in assay [5] were 91% and 90.1%, respectively. For the same compound, in assay [6], the inhibition is 0.415%. The RAM network inhibition in assay [7] was 2.67%.

Consider `O=C(O)C1CN2CCC1CC2` (stereo not drawn), for which the growth inhibition in assay [1] was -6.59%; in assay [2] it was 5.84%. Also, the viability increase in assay [3] is -0.31%. In addition, the viability in assay [4] is 96.2%; in assay [5], 93.3%. Besides, the inhibition in assay [6] is 0.99%. In addition, the RAM network inhibition in assay [7] is -0.77%.

In the case of `CN(C)c1ccc(CN2CC=C(c3ccc(F)cc3)CC2)cc1`, the growth inhibition in assay [1] was -15.2%; in assay [2] it was -10.7%. Besides, the viability increase in assay [3] was -2.99%. The values for the viability in assay [4] and in assay [5] were 86.6% and 96.5%, respectively. For the same compound, the inhibition in assay [6] is 1.31%. Besides, the RAM network inhibition in assay [7] is 1.92%.

As to `CN1CSC(=S)N(C)C1`, the growth inhibition in assay [1] is 51.5% (active); in assay [2], 63.5% (active). For the same compound, the viability increase in assay [3] was -7.69%. In addition, the figures for the viability in assay [4] and in assay [5] were 13.9% (active) and 19.6% (active), respectively. Moreover, the inhibition in assay [6] was -0.745%. In addition, in assay [7], the RAM network inhibition was -1.87%.

Take `O=c1cccc2n1CC1CC2CN(C(c2ccccc2)c2sc3ncnn3c2O)C1` (stereo not drawn): the growth inhibition is 4.58% in assay [1] and 3.32% in assay [2]. In addition, the viability increase in assay [3] is -1.49%. Besides, the viability was 93.8% in assay [4] and 96.8% in assay [5]. Moreover, in assay [6], the inhibition was 1.01%. The RAM network inhibition in assay [7] is 1.32%.
